Measurements taken from ChEMBL document CHEMBL4715843, “NO-releasing STAT3 inhibitors suppress BRAF-mutant melanoma growth” (Eur J Med Chem, 2020).
Activity calls are given as the source filed them. The calls are words filed in the database; no cut-off is given here.

Key:
[1] = system: UO-31; assay: Anticancer activity against human UO-31 cells assessed as cell growth inhibition at 10 uM measured after 48 hrs by SRB assay relative to control; format: functional; details: read-out: GI
Procedure, shortened: (§1)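 NCI 60-cell-line screen. Cells in RPMI with 5% FBS were plated at 5,000–40,000 cells/well by doubling time and preincubated 24 h at 37 °C. Compound was added at a single 10 µM for 48 h, then cells were fixed with cold TCA (10% final) and stained with 0.4% SRB. Absorbance at 515 nm gave percent growth versus untreated control and time-zero cells.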

[2] = biological target: Signal transducer and activator of transcription 3 (Mus musculus) (UniProt P42227); assay: Inhibition of EGF-induced STAT3 phosphorylation in MEF assessed as reduction in STAT3 nuclear translocation preincubated overnight followed by EGF stimulation and measured after 30 mins by DAPI staining based immunofluorescence assay; details: dose 5-50 µM
Procedure, shortened: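 MEF cells (2000/well) were allowed to adhere for 24 h, then held overnight in serum-free medium with inhibitor doses. They were stimulated with full RPMI containing 100 nM EGF for 30 min, then fixed in 4% paraformaldehyde and permeabilized. Cells were immunostained for STAT3 (Alexa Fluor 488) with DAPI nuclear counterstain and nuclear STAT3 was quantified by imaging; three independent experiments.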

[3] = system: MCF7; assay: Anticancer activity against human MCF7 cells assessed as cell growth inhibition at 10 uM measured after 48 hrs by SRB assay relative to control; format: functional; details: read-out: GI; procedure, shortened: as §1
[4] = system: T47D; assay: Anticancer activity against human T47D cells assessed as cell growth inhibition at 10 uM measured after 48 hrs by SRB assay relative to control; format: functional; details: read-out: GI; procedure, shortened: as §1
[5] = biological target: T1, Signal transducer and activator of transcription 3 (Homo sapiens, UniProt P40763); assay: Inhibition of STAT3 phosphorylation at Y705 residues in human U-87 MG cells at 25 uM after 12 hrs by Western blotting analysis; format: cell-based
Procedure, shortened: (§2)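 Cells lysed in M-PER after 12 h drug exposure (overnight per text); 60 µg total protein run on 10% SDS-PAGE, transferred to PVDF, probed overnight at 4 °C with phospho-specific antibodies. Panel lines (U87-MG, MDA-MB-468, MIA PaCa-2, NCI-H157, A549) given 25 µM; A375 given 0, 5, 10, 25 µM. Actin and/or vinculin loading controls.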

[6] = biological target: T1, Signal transducer and activator of transcription 3; assay: Inhibition of STAT3 phosphorylation at S727 residues in human MDA-MB-468 cells at 25 uM after 12 hrs by Western blotting analysis; format: cell-based; procedure, shortened: as §2
[7] = biological target: T1, Signal transducer and activator of transcription 3; assay: Inhibition of STAT3 phosphorylation at S727 residues in human MIA PaCa-2 cells at 25 uM after 12 hrs by Western blotting analysis; format: cell-based; procedure, shortened: as §2
[8] = biological target: T1, Signal transducer and activator of transcription 3; assay: Inhibition of STAT3 phosphorylation at S727 residues in human NCI-H157 cells at 25 uM after 12 hrs by Western blotting analysis; format: cell-based; procedure, shortened: as §2
[9] = biological target: Tyrosine-protein kinase JAK2 (Homo sapiens) (UniProt O60674); assay: Inhibition of JAK2 phosphorylation in human A549 cells at 25 uM after 12 hrs by Western blotting analysis; format: cell-based; procedure, shortened: as §2
[10] = biological target: Proto-oncogene tyrosine-protein kinase Src (Homo sapiens) (UniProt P12931); assay: Inhibition of SRC phosphorylation in human MIA PaCa-2 cells at 25 uM after 12 hrs by Western blotting analysis; format: cell-based; procedure, shortened: as §2
[11] = biological target: Proto-oncogene tyrosine-protein kinase Src (Homo sapiens) (UniProt P12931); assay: Inhibition of SRC phosphorylation in human NCI-H157 cells at 25 uM after 12 hrs by Western blotting analysis; format: cell-based; procedure, shortened: as §2
[12] = system: U-87 MG; assay: Antiproliferative activity against human U-87 MG cells measured after 48 hrs by MTS assay; format: functional, cell-based; details: U-87MG ATCC
Procedure, shortened: (§3)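 Cells were exposed to a dose range of inhibitor for 48 h, and viability was read by MTS assay in triplicate. GI50 was taken as the concentration giving 50% growth inhibition, averaged from three independent experiments. A375 was cultured in RPMI-1640 with Glutamax. A549 and NCI-H157 were kept in RPMI-1640, and MIA PaCa-2 and U87-MG in DMEM.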

[13] = system: MDA-MB-468; assay: Antiproliferative activity against human MDA-MB-468 cells measured after 48 hrs by MTS assay; format: functional, cell-based
[14] = system: NCI-H157; assay: Antiproliferative activity against human NCI-H157 cells measured after 48 hrs by MTS assay; format: functional, cell-based; procedure, shortened: as §3
[15] = biological target: T1, Signal transducer and activator of transcription 3; assay: Inhibition of IL-6 induced STAT3 activation in human A-375 cells preincubated for overnight followed by IL-6 addition and measured after 30 mins by Western blot analysis; format: cell-based
Procedure, shortened: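 A375 cells were held overnight in serum-free medium with inhibitor doses, then stimulated in full medium with 25 ng/mL IL-6 for 30 min. Lysates were immunoblotted for STAT3 pY705/pS727 and Cyclin D1.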

[16] = system: A-375; assay: Induction of ROS generation in human A-375 cells incubated for 18 hrs by DCFH-DA dye based flow cytometry; format: functional, cell-based; details: dose 10-25 µM
Procedure, shortened: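 A375 cells (1×10^6) were treated with DMSO, 10 or 25 µM for 18 h in full RPMI, then trypsinized and washed. They were loaded with 10 µM DCFH-DA (final) for 30 min at 37 °C in the dark. DCF fluorescence was read by flow cytometry (488 nm excitation, 535 nm filter).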

[17] = system: 451Lu; assay: Induction of apoptosis in human SB-590885-resistant 451Lu cells assessed as increase in caspase-3/7 activation incubated for 45 to 60 hrs by IncuCyte Caspase-3/7 reagent based assay; format: functional; details: time 45-60 hrs
Procedure, shortened: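 451 Lu-R cells (2000/well) were allowed to adhere for 24 h, then treated with a dose range in full medium containing IncuCyte Caspase-3/7 reagent. Wells were imaged over time with a ×10 objective. Apoptotic cell counts were normalized to percent confluence at the final time point; SEM, n = 3–4.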

T1 sequence (P40763 whole entry): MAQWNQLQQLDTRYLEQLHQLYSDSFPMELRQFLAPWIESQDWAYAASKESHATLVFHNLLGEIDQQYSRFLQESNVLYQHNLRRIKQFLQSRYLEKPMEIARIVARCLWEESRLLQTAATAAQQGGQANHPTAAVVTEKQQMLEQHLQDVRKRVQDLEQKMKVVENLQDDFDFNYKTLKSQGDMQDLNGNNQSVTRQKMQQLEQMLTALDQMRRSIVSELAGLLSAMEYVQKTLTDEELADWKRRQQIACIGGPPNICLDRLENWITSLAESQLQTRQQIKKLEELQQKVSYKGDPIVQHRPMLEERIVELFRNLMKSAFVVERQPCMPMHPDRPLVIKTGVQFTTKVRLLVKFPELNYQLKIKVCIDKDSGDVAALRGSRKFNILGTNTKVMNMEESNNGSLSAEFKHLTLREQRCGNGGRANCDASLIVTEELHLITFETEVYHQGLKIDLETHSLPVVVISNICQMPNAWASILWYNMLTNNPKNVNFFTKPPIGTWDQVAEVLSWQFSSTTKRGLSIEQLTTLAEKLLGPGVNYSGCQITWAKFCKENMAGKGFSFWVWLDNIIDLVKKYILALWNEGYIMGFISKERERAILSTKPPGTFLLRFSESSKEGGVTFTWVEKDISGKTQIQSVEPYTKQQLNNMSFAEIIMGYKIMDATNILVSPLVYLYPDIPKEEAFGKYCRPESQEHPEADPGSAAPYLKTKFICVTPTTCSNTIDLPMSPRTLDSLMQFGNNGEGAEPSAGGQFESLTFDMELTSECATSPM
Chain of Proto-oncogene tyrosine-protein kinase Src (Homo sapiens) (P12931 2-536 limits assumed): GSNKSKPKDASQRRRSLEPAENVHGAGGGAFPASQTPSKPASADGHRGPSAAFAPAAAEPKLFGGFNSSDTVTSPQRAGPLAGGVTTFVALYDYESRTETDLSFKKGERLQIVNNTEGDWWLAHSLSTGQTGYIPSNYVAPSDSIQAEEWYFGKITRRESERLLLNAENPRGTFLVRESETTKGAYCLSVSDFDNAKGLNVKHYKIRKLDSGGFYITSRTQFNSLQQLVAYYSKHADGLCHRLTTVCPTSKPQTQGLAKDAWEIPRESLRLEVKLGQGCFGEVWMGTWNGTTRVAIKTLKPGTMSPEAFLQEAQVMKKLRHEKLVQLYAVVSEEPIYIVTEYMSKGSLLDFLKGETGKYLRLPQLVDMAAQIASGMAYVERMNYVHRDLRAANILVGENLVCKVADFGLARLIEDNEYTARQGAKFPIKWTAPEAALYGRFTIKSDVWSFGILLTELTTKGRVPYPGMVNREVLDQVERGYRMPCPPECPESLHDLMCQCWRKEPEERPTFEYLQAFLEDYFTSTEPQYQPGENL
Chain of Tyrosine-protein kinase JAK2 (Homo sapiens) (O60674 whole entry): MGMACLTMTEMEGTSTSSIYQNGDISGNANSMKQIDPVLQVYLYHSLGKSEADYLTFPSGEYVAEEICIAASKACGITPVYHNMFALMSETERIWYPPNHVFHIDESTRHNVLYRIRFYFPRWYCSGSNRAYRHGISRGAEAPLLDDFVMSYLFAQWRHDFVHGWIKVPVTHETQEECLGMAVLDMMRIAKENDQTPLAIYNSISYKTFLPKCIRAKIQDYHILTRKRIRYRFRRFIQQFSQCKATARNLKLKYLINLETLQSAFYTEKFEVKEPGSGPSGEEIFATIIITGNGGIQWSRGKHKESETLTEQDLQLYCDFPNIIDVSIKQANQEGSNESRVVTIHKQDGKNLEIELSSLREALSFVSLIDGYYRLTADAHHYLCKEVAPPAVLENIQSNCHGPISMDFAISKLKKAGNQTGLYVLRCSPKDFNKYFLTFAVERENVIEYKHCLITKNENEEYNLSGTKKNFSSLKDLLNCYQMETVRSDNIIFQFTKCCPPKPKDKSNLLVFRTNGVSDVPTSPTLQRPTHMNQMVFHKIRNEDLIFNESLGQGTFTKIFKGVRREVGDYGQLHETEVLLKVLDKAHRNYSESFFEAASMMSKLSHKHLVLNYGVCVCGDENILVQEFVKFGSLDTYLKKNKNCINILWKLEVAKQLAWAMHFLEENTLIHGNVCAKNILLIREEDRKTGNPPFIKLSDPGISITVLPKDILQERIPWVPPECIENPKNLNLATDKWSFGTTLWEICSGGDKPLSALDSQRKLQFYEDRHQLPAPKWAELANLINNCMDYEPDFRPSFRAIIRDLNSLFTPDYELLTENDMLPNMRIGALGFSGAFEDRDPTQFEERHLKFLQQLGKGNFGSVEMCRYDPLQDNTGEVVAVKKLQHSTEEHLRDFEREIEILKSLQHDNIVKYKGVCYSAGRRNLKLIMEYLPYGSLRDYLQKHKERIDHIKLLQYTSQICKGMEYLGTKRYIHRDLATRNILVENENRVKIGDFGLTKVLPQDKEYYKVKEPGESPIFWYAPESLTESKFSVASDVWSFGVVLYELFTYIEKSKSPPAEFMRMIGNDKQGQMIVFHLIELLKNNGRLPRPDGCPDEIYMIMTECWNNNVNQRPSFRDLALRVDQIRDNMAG
Chain of Signal transducer and activator of transcription 3 (Mus musculus) (P42227 whole entry): as the sequence (P40763 whole entry) above, with E760D counted along it

| Structure (SMILES) | inhibition of growth at 10 µM [1] | inhibition [2] | inhibition of growth at 10 µM [3] | inhibition of growth at 10 µM [4] | inhibition [5] | inhibition [6] | inhibition [7] | inhibition [8] | inhibition [9] | inhibition [10] | inhibition [11] | Activity [12] | Activity [13] | Activity [14] | inhibition [15] | Activity [16] | Activity [17] |
| --- | --- | --- | --- | --- | --- | --- | --- | --- | --- | --- | --- | --- | --- | --- | --- | --- | --- |
| C=CCn1c(SCC(=O)Nc2ccc(/C(C)=N\O)cc2)nnc1-c1cc(-c2ccc(Cl)cc2)nc2ccccc12 | 100% | Dose-dependent effect |  |  |  |  |  |  |  |  |  |  |  |  |  |  |  |
| C=CCn1c(SCC(=O)Nc2ccc(/C(C)=N\O)cc2)nnc1-c1cc(-c2ccccc2)nc2ccccc12 |  |  | 76% | 76% | Active | Active | Active | Active | inactive | inactive | inactive | Active | Active | Active | Dose-dependent effect | Dose-dependent effect | Dose-dependent effect |
